Measured values: ChEMBL document CHEMBL3862030, “Identification of the minimum PAR4 inhibitor pharmacophore and optimization of a series of 2-methoxy-6-arylimidazo[2,1-b][1,3,4]thiadiazoles” (Bioorg Med Chem Lett, 2016)
Each block holds one compound with its values, some of them ahead of it. The source made the active and inactive calls. The rule behind the calls is not given here.

Legend:
[1] = biological target: T1, Proteinase-activated receptor 4 (Homo sapiens, UniProt Q96RI0); assay: Antagonist activity at PAR4 in human platelets assessed as inhibition of activating peptide-induced PAC1 binding response preincubated for 20 mins followed by agonist addition for 20 mins by FITC-based flow cytometric analysis
T1 sequence (Q96RI0 whole entry): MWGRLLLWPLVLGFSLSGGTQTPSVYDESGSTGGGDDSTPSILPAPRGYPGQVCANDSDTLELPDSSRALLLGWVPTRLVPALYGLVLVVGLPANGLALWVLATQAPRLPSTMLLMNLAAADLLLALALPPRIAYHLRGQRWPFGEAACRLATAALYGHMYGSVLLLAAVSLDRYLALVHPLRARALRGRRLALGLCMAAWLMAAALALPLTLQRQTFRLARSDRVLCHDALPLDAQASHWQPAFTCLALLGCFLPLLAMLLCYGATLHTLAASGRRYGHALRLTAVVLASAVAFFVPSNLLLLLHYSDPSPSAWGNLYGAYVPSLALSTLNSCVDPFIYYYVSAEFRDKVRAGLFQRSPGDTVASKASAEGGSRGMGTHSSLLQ
Method in brief: (§1)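 Human platelets were activated with 200 μM PAR4-AP. The read-outs were PAC-1 binding and P-selectin exposure, measured by flow cytometry.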

[2] = biological target: T1, Proteinase-activated receptor 4; assay: Antagonist activity at PAR4 in human platelets assessed as inhibition of gamma-thrombin-induced PAC1 binding response preincubated for 20 mins followed by agonist addition for 20 mins by FITC-based flow cytometric analysis
Method in brief: (§2)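 Human platelets were stimulated with γ-thrombin at 100 nM. Activation was read by flow cytometry as PAC-1 binding and P-selectin surface expression.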

[3] = Intrinsic clearance in human liver microsomes at 1 uM preincubated for 5 mins followed by NADPH addition measured after 3 to 45 mins by LC/MS/MS analysis; type: ADME; settings: read-out: CLH
[4] = Fraction unbound in rat plasma at 5 uM after 4 hrs by equilibrium dialysis method; type: ADME, cell-free
[5] = Fraction unbound in human plasma at 5 uM after 4 hrs by equilibrium dialysis method; type: ADME, cell-free
Platelet [6] = assay: Antiplatelet activity in human platelets assessed as inhibition of gamma thrombin-induced aggregation at 316 nM to 3.16 uM preincubated for 20 mins followed by gamma thrombin addition measured for 10 mins by aggregometer; type: functional, cell-based
Method in brief: (§3)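 Aggregation was monitored for 10 min, with final % aggregation taken at that point. Data are means±SEM of at least three independent experiments, compared to controls by paired t-test.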

[7] = Intrinsic clearance in rat liver microsomes at 1 uM preincubated for 5 mins followed by NADPH addition measured after 3 to 45 mins by LC/MS/MS analysis; type: ADME; settings: read-out: CLH
[8] = biological target: T2, Proteinase-activated receptor 4 (Homo sapiens) (UniProt Q96RI0); settings: 31.6 to 1000 nM
T2 sequence (whole entry): T1 sequence (Q96RI0 whole entry)

[9] = Lipophilicity, log P of the compound; type: physicochemical; settings: octanol/water
Platelet [10] = assay: Antiplatelet activity in human platelets assessed as inhibition of activating peptide-induced aggregation at 316 to 1000 nM preincubated for 20 mins followed by activating peptide addition measured for 10 mins by aggregometer; type: functional, cell-based; method in brief: as §3
[11] = biological target: T2, Proteinase-activated receptor 4 (Homo sapiens); settings: 31.6 to 316 nM
Platelet [12] = assay: Antiplatelet activity in human platelets assessed as inhibition of activating peptide-induced aggregation at 100 to 316 nM preincubated for 20 mins followed by activating peptide addition measured for 10 mins by aggregometer; type: functional, cell-based; settings: 316 nM to 1 uM, in the assay text read “316 nM to 1 uM” for “100 to 316 nM”; method in brief: as §3
[13] = biological target: T1, Proteinase-activated receptor 4; assay: Antagonist activity at PAR4 in human platelets assessed as inhibition of gamma-thrombin-induced P-selectin activation; method in brief: as §2
[14] = biological target: T3, Proteinase-activated receptor 1 (Homo sapiens, UniProt P25116); assay: Antagonist activity at PAR1 in human platelets assessed as inhibition of activating peptide-induced P-selectin activation
T3 sequence (P25116 whole entry): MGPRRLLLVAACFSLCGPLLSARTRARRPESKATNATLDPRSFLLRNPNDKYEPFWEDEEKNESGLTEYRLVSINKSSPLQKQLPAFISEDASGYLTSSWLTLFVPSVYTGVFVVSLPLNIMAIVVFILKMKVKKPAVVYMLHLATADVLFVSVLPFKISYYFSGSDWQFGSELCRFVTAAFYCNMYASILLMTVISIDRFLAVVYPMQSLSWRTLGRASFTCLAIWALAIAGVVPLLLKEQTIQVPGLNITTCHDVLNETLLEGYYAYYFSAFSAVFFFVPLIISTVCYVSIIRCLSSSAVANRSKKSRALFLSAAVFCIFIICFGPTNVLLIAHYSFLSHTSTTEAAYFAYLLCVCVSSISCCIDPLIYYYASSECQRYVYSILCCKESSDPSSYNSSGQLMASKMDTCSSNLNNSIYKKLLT

[15] = biological target: T2, Proteinase-activated receptor 4 (Homo sapiens); assay: Ratio of IC50 for PAR4 in human platelets assessed as inhibition of gamma-thrombin-induced PAC1 binding response to IC50 for PAR4 in human platelets assessed as inhibition of activating peptide-induced PAC1 binding response
[16] = biological target: T1, Proteinase-activated receptor 4; assay: Antagonist activity at PAR4 in human platelets assessed as inhibition of activating peptide-induced P-selectin activation; method in brief: as §1
Platelet [17] = assay: Antiplatelet activity in human platelets assessed as inhibition of gamma thrombin-induced aggregation at 10 uM preincubated for 20 mins followed by gamma thrombin addition measured for 10 mins by aggregometer; type: functional, cell-based; method in brief: as §3
[18] = biological target: T3, Proteinase-activated receptor 1; assay: Antagonist activity at PAR1 in human platelets assessed as inhibition of activating peptide-induced PAC1 binding response
[19] = Fraction unbound in rat plasma; type: ADME, cell-free
[20] = Fraction unbound in human plasma; type: ADME, cell-free
[21] = biological target: T1, Proteinase-activated receptor 4; assay: Antagonist activity at PAR4 (unknown origin) assessed as inhibition of activating peptide-induced receptor activation
[22] = biological target: T1, Proteinase-activated receptor 4; assay: Antagonist activity at PAR4 (unknown origin) assessed as inhibition of gamma-thrombin-induced receptor activation

Structure (SMILES): CN(C)c1nn2cc(-c3c(F)cccc3F)nc2s1
IC50 [1]: 3.4 µM

Structure (SMILES): COc1nn2cc(-c3ccccc3[N+](=O)[O-])nc2s1
IC50 [1]: 4.84 µM

Structure (SMILES): COc1nn2cc(-c3cccc(Cl)c3)nc2s1
IC50 [1]: 0.0728 µM
IC50 [2]: > 10 µM

Structure (SMILES): COc1nn2cc(-c3cc(C(F)(F)F)cc(C(F)(F)F)c3)nc2s1
IC50 [2]: 5.62 µM

Structure (SMILES): COc1nn2cc(-c3cccc(F)c3)nc2s1
IC50 [1]: 0.675 µM

Structure (SMILES): COc1nn2cc(-c3cc4cc(OC(F)(F)F)ccc4n3C)nc2s1
IC50 [13]: 1 µM
IC50 [1]: 0.02 to 0.021 µM
IC50 [14]: > 10 µM
IC50 [2]: 1 µM
Ratio IC50 [15]: 50
IC50 [16]: 0.02 µM
inhibition (Platelet [17]): Active
IC50 [18]: > 10 µM
inhibition (Platelet [10]): Active

Structure (SMILES): COc1nn2cc(-c3cccc([N+](=O)[O-])c3)nc2s1
IC50 [1]: > 10 µM

Structure (SMILES): COc1cc(OCc2csc(-c3ccccc3)n2)c2cc(-c3cn4nc(OC)sc4n3)oc2c1
fraction unbound [19]: < 0.001
fraction unbound [20]: < 0.001

Structure (SMILES): COc1nn2cc(-c3ccccc3Cl)nc2s1
IC50 [1]: 0.437 µM

Structure (SMILES): COc1nn2cc(-c3cc4ccccc4o3)nc2s1
IC50 [21]: 0.00169 µM
IC50 [22]: 0.0588 µM

Structure (SMILES): CNc1nn2cc(-c3c(F)cccc3F)nc2s1
IC50 [1]: > 10 µM

More lines, main results first:

IC50 [2]: 2.54 µM
Structure (SMILES): COc1nn2cc(-c3ccc(OC(F)F)cc3)nc2s1

CLint scaled at 1 µM [3]: 13.6 to 19.9 mL/min/kg
Fu [4]: 0.006 to 0.014
Fu [5]: 0.006 to 0.014
CLint scaled at 1 µM [7]: 46.3 to 58.3 mL/min/kg
inhibition [8]: Active
logP [9]: > 4
Structure (SMILES): COc1nn2cc(-c3ccc(Cl)cc3)nc2s1
inhibition (Platelet [6]): Active
inhibition (Platelet [10]): Active

CLint scaled at 1 µM [3]: 13.6 to 19.9 mL/min/kg
inhibition [11]: Active
Fu [4]: 0.006 to 0.014
Fu [5]: 0.006 to 0.014
CLint scaled at 1 µM [7]: 46.3 to 58.3 mL/min/kg
logP [9]: > 4
Structure (SMILES): COc1nn2cc(-c3ccc(C(F)(F)F)cc3)nc2s1
inhibition (Platelet [6]): Active
inhibition (Platelet [12]): Active

IC50 [1]: 1.2 µM
Structure (SMILES): COc1nn2cc(-c3ccc(S(C)(=O)=O)cc3)nc2s1

IC50 [1]: 0.757 µM
Structure (SMILES): COc1nn2cc(-c3ccccc3)nc2s1

IC50 [1]: 0.937 µM
Structure (SMILES): COc1nn2cc(-c3ccc(C#N)cc3)nc2s1

CLint scaled at 1 µM [3]: 13.6 to 19.9 mL/min/kg
inhibition [11]: Active
Fu [4]: 0.006 to 0.014
Fu [5]: 0.006 to 0.014
CLint scaled at 1 µM [7]: 46.3 to 58.3 mL/min/kg
logP [9]: > 4
Structure (SMILES): COc1nn2cc(-c3ccc(OC(F)(F)F)cc3)nc2s1
inhibition (Platelet [6]): Active
inhibition (Platelet [12]): Active

IC50 [1]: 0.0572 µM
Structure (SMILES): COc1nn2cc(-c3ccc(C)cc3)nc2s1

IC50 [1]: 0.592 µM
Structure (SMILES): COc1ccc(-c2cn3nc(OC)sc3n2)cc1

IC50 [1]: > 10 µM
Structure (SMILES): COc1nn2cc(-c3ccc(O)cc3)nc2s1
